Tests used:
Oryctolagus cuniculus [1] = species: Oryctolagus cuniculus; assay: In vitro percent inhibition against U-44,069 (10e-7 M) induced contraction of rabbit aorta at 10e-5 M concentration.; type: functional
In short: (§1)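 Rabbit aortic strips (2-3 mm × 3 cm) in Krebs-Henseleit, 37 °C, 95% O2/5% CO2, 2 g resting tension, isometric recording. Drugs (final 10⁻⁵ to 10⁻⁸ M, 0.01% DMSO) added 10 min before U-44069 (2-6 nM, about 50% of the 30 mM KCl contraction). Percent inhibition, or concentration reducing contraction by 50%; duplicate means.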

Oryctolagus cuniculus [2] = species: Oryctolagus cuniculus; assay: In vitro concentration that reduced U-44069-induced contraction of the rabbit aorta by 50%; type: functional; in short: as §1
Oryctolagus cuniculus [3] = species: Oryctolagus cuniculus; assay: In vitro percent inhibition against U-44,069 (10e-7 M) induced contraction of rabbit aorta at 10e-6 M concentration; type: functional; in short: as §1
Cavia porcellus [4] = assay: In vivo percentage of inhibition against LTD -induced bronchoconstriction in guinea pig at a concentration of 0.08 mg/kg after 1 hour of oral administration; type: functional
In short: (§2)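 Urethane-anesthetized (1.5 g/kg ip) guinea pigs given gallamine (1 mg/kg iv); bronchoconstriction measured by Konzett-Rössler overflow. Challenge was U-46619, LTD4 or PAF at 10 μg/kg iv, or IgG1-mediated in animals sensitized ip with egg albumin (1 mg/kg)/FCA and used 3 weeks later. Drug given orally in 5% gum arabic 1 h before challenge; n = 8. ID50 = dose giving 50% inhibition.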

Cavia porcellus [5] = assay: In vivo percentage of inhibition against LTD -induced bronchoconstriction in guinea pig at a concentration of 0.31 mg/kg after 1 hour of oral administration; type: functional
In short: (§3)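 Guinea pigs were challenged iv with LTD4, PAF or U-46619, each at 10 µg/kg. Bronchoconstriction was measured by the Konzett-Rössler overflow method, as for the sensitized animals (urethane 1.5 g/kg ip, gallamine 1 mg/kg iv). Drug suspended in 5% gum arabic was dosed orally 1 h before spasmogen; eight animals per group; percent inhibition of bronchoconstriction.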

Cavia porcellus [6] = assay: In vivo percentage of inhibition against LTD -induced bronchoconstriction in guinea pig at a concentration of 1.25 mg/kg after 1 hour of oral administration; type: functional; in short: as §2
Cavia porcellus [7] = assay: In vivo percentage of inhibition against LTD -induced bronchoconstriction in guinea pig at a concentration of 5 mg/kg after 1 hour of oral administration; type: functional; in short: as §2
Cavia porcellus [8] = assay: In vivo percentage of inhibition against U-46619 -induced bronchoconstriction in guinea pig at a concentration of 0.08 mg/kg after 1 hour of oral administration; type: functional; in short: as §2
Cavia porcellus [9] = assay: In vivo percentage of inhibition against U-46619 -induced bronchoconstriction in guinea pig at a concentration of 0.31 mg/kg after 1 hour of oral administration; type: functional; in short: as §3
Cavia porcellus [10] = assay: In vivo percentage of inhibition against U-46619-induced bronchoconstriction in guinea pig at a concentration of 1.25 mg/kg after 1 hour of oral administration; type: functional; in short: as §2
Cavia porcellus [11] = species: Cavia porcellus; assay: In vitro concentration that reduced U-44069-induced aggregation of guinea pig platelets by 50%; type: functional
In short: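 PRP from conscious male guinea pigs, blood taken by cardiac puncture into 3.15% citrate (1:9); platelets adjusted to 450 000/μL. PRP preincubated 2 min at 37 °C, then incubated 2 min with U-44069 at a concentration giving submaximal aggregation. IC50 = antagonist concentration reducing aggregation by 50%.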

Oryctolagus cuniculus [12] = species: Oryctolagus cuniculus; assay: In vitro concentration that reduced U-44069-induced contraction of the rabbit aorta; type: functional; details: read-out: pA2 (converted); in short: as §1
Cavia porcellus [13] = species: Cavia porcellus; assay: In vitro concentration that reduced U-46619-induced contraction of guinea pig lung; details: read-out: pA2 (converted)
Oryctolagus cuniculus [14] = species: Oryctolagus cuniculus; assay: In vitro percent inhibition against U-44,069 (10e-7 M) induced contraction of rabbit aorta at 10e-7 M concentration; type: functional; in short: as §1
Cavia porcellus [15] = assay: In vivo percentage of inhibition against IgG1 -induced bronchoconstriction in guinea pig at a concentration of 5 mg/kg after 1 hour of oral administration; type: functional; in short: as §2
Cavia porcellus [16] = assay: In vivo percentage of inhibition against PAF -induced bronchoconstriction in guinea pig at a concentration of 0.31 mg/kg after 1 hour of oral administration; type: functional; in short: as §3
Cavia porcellus [17] = assay: In vivo percentage of inhibition against PAF-induced bronchoconstriction in guinea pig at a concentration of 1.25 mg/kg after 1 hour of oral administration; type: functional; in short: as §2
Cavia porcellus [18] = assay: In vivo percentage of inhibition against PAF-induced bronchoconstriction in guinea pig at a concentration of 5 mg/kg after 1 hour of oral administration; type: functional; in short: as §2
Cavia porcellus [19] = assay: In vivo percentage of inhibition against IgG1 -induced bronchoconstriction in guinea pig at a concentration of 1.25 mg/kg after 1 hour of oral administration; type: functional; in short: as §2
Cavia porcellus [20] = assay: In vivo percentage of inhibition against IgG1 -induced bronchoconstriction in guinea pig at a concentration of 0.31 mg/kg after 1 hour of oral administration; type: functional
In short: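 Guinea pigs sensitized ip with egg albumin (1 mg/kg) emulsified in Freund's complete adjuvant. Three weeks later, animals whose sera at 1:1000 gave a positive 3-h passive cutaneous anaphylaxis were used. Under urethane (1.5 g/kg ip) and gallamine (1 mg/kg iv), IgG1-mediated bronchoconstriction was measured by Konzett-Rössler overflow. Drug in 5% gum arabic was given orally 1 h before challenge; eight animals per group.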

Cavia porcellus [21] = assay: In vivo inhibition against IgG1-induced bronchoconstriction in guinea pig; type: functional; details: read-out: ID50 (the source's name); in short: as §2
Cavia porcellus [22] = assay: In vivo inhibition against LTD-induced bronchoconstriction in guinea pig; type: functional; details: read-out: ID50 (the source's name); in short: as §2
Cavia porcellus [23] = assay: In vivo inhibition against U-46619-induced bronchoconstriction in guinea pig; type: functional; details: read-out: ID50 (the source's name); in short: as §2
Cavia porcellus [24] = species: Cavia porcellus; assay: In vitro concentration that reduced U-46619-induced contraction of guinea pig lung; details: read-out: pA2 (converted); remark: listed apart in the source

Compound	Inhibition (Oryctolagus cuniculus [1])	IC50 (Oryctolagus cuniculus [2])	Inhibition (Oryctolagus cuniculus [3])	also measured
COC(=O)CCCCCC(C1=C(C)C(=O)C(C)=C(C)C1=O)c1ccccc1 (configuration not stated)	95%	1400 nM	36%	
CCCCCCC(C1=C(C)C(=O)C(C)=C(C)C1=O)c1ccccc1 (configuration not stated)	25%			
CC1=C(C)C(=O)C(C(CCCCCCO)c2ccccc2)=C(C)C1=O (configuration not stated)	0%			
CC1=C(C)C(=O)C(C(CCCCCCCC(=O)O)c2ccccc2)=C(C)C1=O (configuration not stated)	94%	3400 nM	0%	
CC1=C(C)C(=O)C(C(CCCCCC(=O)NC(C)c2ccccc2)c2ccccc2)=C(C)C1=O (configuration not stated)	33%			
CC1=C(C)C(=O)C(C(CCCCCCC(=O)O)c2ccccc2)=C(C)C1=O (configuration not stated)	98%	3200 nM	0%	
CC1=C(C)C(=O)C(C(CCCCCC(=O)NC(C)C)c2ccccc2)=C(C)C1=O (configuration not stated)	8%			
CC1=C(C)C(=O)C(C(CCCCC(=O)O)c2ccccc2)=C(C)C1=O (configuration not stated)	63%			
CC1=C(C)C(=O)C(C(CCCC(=O)O)c2ccccc2)=C(C)C1=O (configuration not stated)	24%			
CC1=C(C)C(=O)C(C(CCc2cccc(C(=O)O)c2)c2ccccc2)=C(C)C1=O (configuration not stated)	89%		0%	
CC1=C(C)C(=O)C([C@H](CCCCCC(=O)O)c2ccccc2)=C(C)C1=O				inhibition in vivo at 0.08 mg/kg (Cavia porcellus [4]): 12%; inhibition in vivo at 0.31 mg/kg (Cavia porcellus [5]): 85%; inhibition in vivo at 1.25 mg/kg (Cavia porcellus [6]): 85%; inhibition in vivo at 5 mg/kg (Cavia porcellus [7]): 80%; inhibition in vivo at 0.08 mg/kg (Cavia porcellus [8]): 72%; inhibition in vivo at 0.31 mg/kg (Cavia porcellus [9]): 75%; inhibition in vivo at 1.25 mg/kg (Cavia porcellus [10]): 93%; IC50 (Cavia porcellus [11]): 120 nM; Kb (Oryctolagus cuniculus [12]): 2.51 nM; Kb (Cavia porcellus [13]): 1.58 nM
CC1=C(C)C(=O)C(CCCCCCC(=O)O)=C(C)C1=O	8%			
CC1=C(C)C(=O)C(C(CCCCCC(=O)O)c2ccc(Br)cc2)=C(C)C1=O (configuration not stated)	94%	1700 nM	36%	
CC1=C(C)C(=O)C(C(CCCCCC(=O)O)c2ccc(Cl)cc2)=C(C)C1=O (configuration not stated)	100%	280 nM	91%	Inhibition (Oryctolagus cuniculus [14]): 17%
CC1=C(C)C(=O)C(C(CCCCCC(=O)O)c2ccc(C(C)C)cc2)=C(C)C1=O (configuration not stated)	4%			
CC1=C(C)C(=O)C(C(CCCCCC(=O)O)c2cccs2)=C(C)C1=O (configuration not stated)	100%	760 nM	65%	Inhibition (Oryctolagus cuniculus [14]): 0%
COC1=C(OC)C(=O)C(C(CCCCCC(=O)O)c2ccccc2)=C(C)C1=O (configuration not stated)	0%			
COC1=C(OC)C(=O)C(C(CCCCCC(=O)O)c2ccc(F)cc2)=C(C)C1=O (configuration not stated)	99%	3200 nM	0%	
CC1=C(C)C(=O)C(C(CCCCCC(=O)O)c2ccccc2)=C(C)C1=O (configuration not stated) [SERATRODAST]	99%	100 nM	99%	inhibition in vivo at 5 mg/kg (Cavia porcellus [15]): 91%; inhibition in vivo at 0.08 mg/kg (Cavia porcellus [4]): 24%; inhibition in vivo at 0.31 mg/kg (Cavia porcellus [5]): 58%; inhibition in vivo at 1.25 mg/kg (Cavia porcellus [6]): 77%; inhibition in vivo at 5 mg/kg (Cavia porcellus [7]): 94%; inhibition in vivo at 0.31 mg/kg (Cavia porcellus [16]): 66%; inhibition in vivo at 1.25 mg/kg (Cavia porcellus [17]): 94%; inhibition in vivo at 5 mg/kg (Cavia porcellus [18]): 85%; inhibition in vivo at 0.08 mg/kg (Cavia porcellus [8]): 31%; inhibition in vivo at 0.31 mg/kg (Cavia porcellus [9]): 89%; inhibition in vivo at 1.25 mg/kg (Cavia porcellus [10]): 90%; inhibition in vivo at 1.25 mg/kg (Cavia porcellus [19]): 85%; inhibition in vivo at 0.31 mg/kg (Cavia porcellus [20]): 71%; ED50 (Cavia porcellus [21]): 0.2 mg/kg; ED50 (Cavia porcellus [22]): 0.19 mg/kg; ED50 (Cavia porcellus [23]): 0.13 mg/kg; IC50 (Cavia porcellus [11]): 350 nM; Kb (Oryctolagus cuniculus [12]): 5.25 nM; Inhibition (Oryctolagus cuniculus [14]): 49%; Kb (Cavia porcellus [24]): 5.13 nM

From ChEMBL document CHEMBL1124597, “Quinones. 4. Novel eicosanoid antagonists: synthesis and pharmacological evaluation” (J Med Chem, 1989)
